Consider one compound from PMC5710144 (Genes & Development, 2017).

Assay [1] has as its system CUL4A / DDB1 association with BRWD2/PHIP. In kind it is cell-based. As to conditions: MLN4924 1 µM. The method in brief: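 In HEK293 TRex cells expressing Flag-BRWD2/PHIP, MLN4924 (1 µM) was added 5 h before harvest. Flag purifications were made from MNase-digested chromatin. Inputs and immunoprecipitates were probed by immunoblot with antibodies to CUL4A, DDB1 and Flag-M2.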

Assay [2] has as its system BRWD2/PHIP CRL4 interaction. Nature of the assay: MS of Flag-BRWD2/PHIP purifications after inhibitor treatment. Particulars: MLN4924 1 µM, 5 h. In kind it is cell-based. The method in brief: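 Flag-BRWD2/PHIP was purified from MNase-digested chromatin of HEK293 TRex cells expressing Flag-BRWD2/PHIP, with parental HEK293 TRex cells as the control. MLN4924 (1 µM) was added 5 h before harvest where indicated. Immunoprecipitated complexes were prepared for MS and analysed by MS.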

With `NS(=O)(=O)OC[C@@H]1C[C@@H](n2ccc3c(N[C@H]4CCc5ccccc54)ncnc32)C[C@@H]1O` [MLN4924], in assay [1] (5 h), the “BRWD2/PHIP association with CUL4A and DDB1” value was “still occurs”; the “CUL4A level / CUL4A interaction with BRWD2/PHIP” value was “slightly reduced”. In addition, the “Nedd8 attachment to CUL4” value in assay [1] (added 5 h prior to harvesting, HEK293) was “blocks Nedd8 attachment to CUL4”. Further, in assay [2], the “BRWD2/PHIP association with CSN complex” value was “disrupts BRWD2/PHIP association”; the “BRWD2/PHIP association with Nedd8-binding protein UBXD7 (UBXN7)” value is “disrupts BRWD2/PHIP association”; the “interaction with chromatin remodelers and histone-binding proteins (CHD4, PHF6, FACT)” value is listed as “not altered”.
